Broadly, the IC50 is the midpoint of a concentration-inhibition curve. Low values mean inhibition by little substance, high ones a need for much substance.

Assay [1] deals with T1, Acetylcholinesterase (Rattus norvegicus, UniProt P37136).
T1 sequence (P37136 whole entry): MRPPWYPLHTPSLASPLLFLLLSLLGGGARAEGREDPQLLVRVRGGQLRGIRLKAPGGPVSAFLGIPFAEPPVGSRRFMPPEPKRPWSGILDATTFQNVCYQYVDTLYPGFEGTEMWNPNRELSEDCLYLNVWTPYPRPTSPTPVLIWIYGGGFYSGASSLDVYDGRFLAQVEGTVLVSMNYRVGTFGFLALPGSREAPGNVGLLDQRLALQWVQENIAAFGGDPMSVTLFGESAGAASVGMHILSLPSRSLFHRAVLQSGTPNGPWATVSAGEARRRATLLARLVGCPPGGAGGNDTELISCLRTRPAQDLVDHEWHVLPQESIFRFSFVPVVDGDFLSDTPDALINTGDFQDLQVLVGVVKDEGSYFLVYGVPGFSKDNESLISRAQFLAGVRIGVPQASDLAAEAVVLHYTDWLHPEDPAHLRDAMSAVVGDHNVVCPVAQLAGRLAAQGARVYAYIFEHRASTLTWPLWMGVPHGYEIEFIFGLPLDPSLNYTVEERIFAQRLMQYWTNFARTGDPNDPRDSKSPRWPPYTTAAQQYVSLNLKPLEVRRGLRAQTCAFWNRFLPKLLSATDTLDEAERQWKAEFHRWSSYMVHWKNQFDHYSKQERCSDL
The assay can be described thus: Inhibition of AChE in rat cortex using acetylthiocholine iodide as substrate after 15 mins by Ellman's method.

A short description of assay [2]: Inhibition of BuChE in rat serum using butyrylthiocholine iodide as substrate after 15 mins by Ellman's method. As to conditions: 0.25 h. A digest of the protocol: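 Rat serum (25%, 10 µL) in 100 µL with 1 mmol/L butyrylthiocholine iodide stock, pH 7.4 phosphate buffer and graded inhibitor levels, 37°C for 15 min; DTNB (0.2%) then added and absorbance read at 405 nm.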
A general note: Ellman's reagent forms a yellow product with free thiols.

In assay [3] the target is Acetylcholinesterase (Electrophorus electricus, UniProt O42275). The assay can be described thus: Inhibition of electric eel AChE using acetylthiocholine iodide as substrate after 15 mins by Ellman's method.
A further assay is filed under the species Rattus norvegicus. Put plainly: Selectivity index, ratio of IC50 for rat serum BuChE to IC50 for rat cortex AChE.

Chain of Acetylcholinesterase (Electrophorus electricus, UniProt O42275) (O42275 whole entry): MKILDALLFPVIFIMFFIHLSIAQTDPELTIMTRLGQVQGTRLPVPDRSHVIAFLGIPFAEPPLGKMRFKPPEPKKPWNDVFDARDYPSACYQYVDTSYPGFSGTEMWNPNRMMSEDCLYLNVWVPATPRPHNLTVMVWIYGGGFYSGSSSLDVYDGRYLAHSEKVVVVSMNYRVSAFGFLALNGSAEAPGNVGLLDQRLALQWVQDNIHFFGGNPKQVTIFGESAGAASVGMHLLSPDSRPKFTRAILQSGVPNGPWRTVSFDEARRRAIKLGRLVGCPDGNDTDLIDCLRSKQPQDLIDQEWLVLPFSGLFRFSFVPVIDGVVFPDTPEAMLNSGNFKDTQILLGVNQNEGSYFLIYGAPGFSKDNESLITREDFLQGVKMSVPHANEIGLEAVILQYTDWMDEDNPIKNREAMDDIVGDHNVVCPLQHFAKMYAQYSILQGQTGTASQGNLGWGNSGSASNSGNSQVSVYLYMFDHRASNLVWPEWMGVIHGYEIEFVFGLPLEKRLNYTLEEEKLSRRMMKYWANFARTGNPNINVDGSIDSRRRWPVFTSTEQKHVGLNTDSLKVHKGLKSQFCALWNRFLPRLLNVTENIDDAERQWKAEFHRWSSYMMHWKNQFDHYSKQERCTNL

Consider `CCN(CCCCOc1cccc(-c2cc(=O)c3c(OC)c(OC)c(OC)cc3o2)c1)Cc1ccccc1`, for which the IC50 on Acetylcholinesterase [1] was 2.35 µM; in assay [2] it was 63.4 µM; on Acetylcholinesterase [3] it was 8.3 µM. The Ratio IC50 in the assay listed under Rattus norvegicus came to 27.
Taken in the same sequence, the figures for `COc1cc2oc(-c3cccc(OCCCCCCN(C)Cc4ccccc4)c3)cc(=O)c2c(OC)c1OC` were 2.13 µM, 78.7 µM, 6.13 µM and 36.9.
Taken in the same sequence, the figures for `COc1ccccc1CN(C)CCOc1cccc(-c2cc(=O)c3c(OC)c(OC)c(OC)cc3o2)c1` were 3.22 µM, 31.4 µM, 2.49 µM and 9.8.
Taken in the same sequence, the figures for `COc1ccccc1CN(C)CCCCOc1cccc(-c2cc(=O)c3c(OC)c(OC)c(OC)cc3o2)c1` were 2.61 µM, 85 µM, 12.2 µM and 32.6.
`COc1cc2oc(-c3cccc(OCCN(C)Cc4ccccc4)c3)cc(=O)c2c(OC)c1OC`: the IC50 was determined as 9.2 µM against Acetylcholinesterase [1], 87.9 µM in assay [2] and 35.7 µM on Acetylcholinesterase [3]. Further, the Ratio IC50 in the assay listed under Rattus norvegicus was determined as 9.6.
Taken in the same sequence, the figures for `COc1cc2oc(-c3ccc(OCCCCN4CCN(Cc5ccccc5)CC4)cc3)cc(=O)c2c(OC)c1OC` were 2.56 µM, 131 µM, 8.53 µM and 51.1.
Taken in the same sequence, the figures for `COc1ccccc1CN(C)CCCCOc1ccc(-c2cc(=O)c3c(O)c(OC)c(OC)cc3o2)cc1` were 3.43 µM, greater than 500 µM, 14.4 µM and greater than 146.
Taken in the same sequence, the figures for `COc1ccccc1CN(C)CCCOc1ccc(-c2cc(=O)c3c(O)c(OC)c(OC)cc3o2)cc1` were 5 µM, greater than 500 µM, 31.1 µM and greater than 100.
As for `COc1cc2oc(-c3cccc(OCCCCCCN4CCN(Cc5ccccc5)CC4)c3)cc(=O)c2c(OC)c1OC`, the IC50 at Acetylcholinesterase [1] is 7.33 µM; in assay [2], greater than 500 µM; against Acetylcholinesterase [3] it was 21.4 µM. Besides, the Ratio IC50 in the assay listed under Rattus norvegicus was greater than 68.2.
Taken in the same sequence, the figures for `COc1ccccc1CN(C)CCCOc1cccc(-c2cc(=O)c3c(O)c(OC)c(OC)cc3o2)c1` were 8.1 µM, 354 µM, 28.6 µM and 43.7.
Regarding `CCN(CCCCCCOc1cccc(-c2cc(=O)c3c(OC)c(OC)c(OC)cc3o2)c1)Cc1ccccc1`, the values for the IC50 (against Acetylcholinesterase [1]; in assay [2]; at Acetylcholinesterase [3]) were 2.03 µM, 52.1 µM and 12.2 µM, respectively. Besides, the Ratio IC50 in the assay listed under Rattus norvegicus came to 25.7.
Taken in the same sequence, the figures for `CCN(CCCCOc1cccc(-c2cc(=O)c3c(OC)c(OC)c(OC)cc3o2)c1)Cc1ccccc1OC` were 0.8 µM, 78.3 µM, 2.37 µM and 97.9.
Regarding `COc1cc2oc(-c3cccc(OCCCN4CCN(Cc5ccccc5)CC4)c3)cc(=O)c2c(OC)c1OC`, the IC50 was found to be 3.12 µM at Acetylcholinesterase [1], 149 µM in assay [2] and 1.59 µM against Acetylcholinesterase [3]. Moreover, the Ratio IC50 in the assay filed under Rattus norvegicus was determined as 47.7.
For `CCN(CCCCCCOc1ccc(-c2cc(=O)c3c(OC)c(OC)c(OC)cc3o2)cc1)Cc1ccccc1`, the IC50 is 0.34 µM on Acetylcholinesterase [1], greater than 500 µM in assay [2] and 2.83 µM on Acetylcholinesterase [3]. Further, in the assay filed under Rattus norvegicus, the Ratio IC50 was greater than 1470.
Turning to `CCN(CCCOc1cccc(-c2cc(=O)c3c(O)c(OC)c(OC)cc3o2)c1)Cc1ccccc1OC`, the figures for the IC50 (against Acetylcholinesterase [1]; in assay [2]; on Acetylcholinesterase [3]) were 1.58 µM, 240 µM and 4.5 µM, respectively. Also, in the assay listed under Rattus norvegicus, the Ratio IC50 is 152.
As to `COc1cc2oc(-c3ccc(OCCCN4CCN(Cc5ccccc5)CC4)cc3)cc(=O)c2c(OC)c1OC`, the IC50 is 1.8 µM against Acetylcholinesterase [1], greater than 500 µM in assay [2] and 8.7 µM against Acetylcholinesterase [3]. The Ratio IC50 in the assay filed under Rattus norvegicus is greater than 278.
On to `COc1cc2oc(-c3cccc(OCCCCN4CCN(C)CC4)c3)cc(=O)c2c(OC)c1OC`, for which the IC50 against Acetylcholinesterase [1] was 0.25 µM; in assay [2] it was greater than 500 µM; at Acetylcholinesterase [3], 1.15 µM. In addition, the Ratio IC50 in the assay filed under Rattus norvegicus is greater than 2000.
Regarding `COc1ccccc1CN(C)CCCCOc1cccc(-c2cc(=O)c3c(O)c(OC)c(OC)cc3o2)c1`, the values for the half-maximal inhibitory concentration (IC50) (on Acetylcholinesterase [1]; in assay [2]; against Acetylcholinesterase [3]) were 7.73 µM, greater than 500 µM and 31 µM, respectively. In the assay listed under Rattus norvegicus, the Ratio IC50 was greater than 64.7.
In the case of `CCN(CCCCOc1cccc(-c2cc(=O)c3c(O)c(OC)c(OC)cc3o2)c1)Cc1ccccc1OC`, the IC50 at Acetylcholinesterase [1] was 2.4 µM; in assay [2], greater than 500 µM; on Acetylcholinesterase [3], 7.97 µM. The Ratio IC50 in the assay filed under Rattus norvegicus was greater than 208.
As to `O=c1cc(-c2ccc(O)cc2)oc2cc(O)c(O)c(O)c12` [SCUTELLAREIN], the IC50 (against Acetylcholinesterase [1]; in assay [2]) was greater than 500 µM each time.
Turning to `COc1ccccc1CN(C)CCCCCCOc1cccc(-c2cc(=O)c3c(OC)c(OC)c(OC)cc3o2)c1`, the IC50 on Acetylcholinesterase [1] was 0.96 µM; in assay [2], 60.7 µM; at Acetylcholinesterase [3], 4.5 µM. Moreover, the Ratio IC50 in the assay listed under Rattus norvegicus is 63.2.
Taken in the same sequence, the figures for `CCN(CCCOc1cccc(-c2cc(=O)c3c(OC)c(OC)c(OC)cc3o2)c1)Cc1ccccc1OC` were 0.33 µM, 77.2 µM, 1.78 µM and 234.
Taken in the same sequence, the figures for `COc1cc2oc(-c3ccc(OCCCN(C)Cc4ccccc4)cc3)cc(=O)c2c(OC)c1OC` were 2.62 µM, 136 µM, 11.5 µM and 51.8.
Regarding `CCN(CCCCCCOc1cccc(-c2cc(=O)c3c(OC)c(OC)c(OC)cc3o2)c1)Cc1ccccc1OC`, the 50% inhibitory concentration (IC50) at Acetylcholinesterase [1] is 0.22 µM; in assay [2], 41.6 µM; at Acetylcholinesterase [3], 1.3 µM. The Ratio IC50 in the assay listed under Rattus norvegicus turned out to be 189.
Turning to `COc1cc2oc(-c3ccc(OCCCCCCN4CCN(Cc5ccccc5)CC4)cc3)cc(=O)c2c(OC)c1OC`, the IC50 is 8.07 µM at Acetylcholinesterase [1], greater than 500 µM in assay [2] and 26.5 µM at Acetylcholinesterase [3]. Moreover, the Ratio IC50 in the assay listed under Rattus norvegicus is greater than 62.
Taken in the same sequence, the figures for `CCN(CCCCCCOc1cccc(-c2cc(=O)c3c(O)c(OC)c(OC)cc3o2)c1)Cc1ccccc1OC` were 1.27 µM, 484 µM, 0.77 µM and 381.
`COc1cc2oc(-c3ccc(OCCCCCCN(C)Cc4ccccc4)cc3)cc(=O)c2c(OC)c1OC`: the IC50 at Acetylcholinesterase [1] was found to be 0.99 µM; in assay [2] it was 84.6 µM; at Acetylcholinesterase [3], 5.4 µM. For the same compound, in the assay listed under Rattus norvegicus, the Ratio IC50 is 85.5.
For the compound `COc1ccccc1CN(C)CCCOc1ccc(-c2cc(=O)c3c(OC)c(OC)c(OC)cc3o2)cc1`, the concentration for half-maximal inhibition (IC50) came to 1.76 µM against Acetylcholinesterase [1], 108 µM in assay [2] and 8.6 µM on Acetylcholinesterase [3]. In the assay listed under Rattus norvegicus, the Ratio IC50 amounted to 61.1.
Taken in the same sequence, the figures for `COc1ccccc1CN(C)CCCCCCOc1ccc(-c2cc(=O)c3c(O)c(OC)c(OC)cc3o2)cc1` were 5.07 µM, greater than 500 µM, 22.6 µM and greater than 98.6.
Taken in the same sequence, the figures for `COc1cc2oc(-c3cccc(OCCCN(C)Cc4ccccc4)c3)cc(=O)c2c(OC)c1OC` were 5.17 µM, 117 µM, 25 µM and 22.7.
Taken in the same sequence, the figures for `COc1cc2oc(-c3ccc(OCCCCN4CCN(C)CC4)cc3)cc(=O)c2c(OC)c1OC` were 1.07 µM, 146 µM, 5.27 µM and 136.
With `COc1cc2oc(-c3cccc(OCCN4CCN(Cc5ccccc5)CC4)c3)cc(=O)c2c(OC)c1OC`, the values for the IC50 (on Acetylcholinesterase [1]; in assay [2]; at Acetylcholinesterase [3]) were 1.18 µM, greater than 500 µM and 2.91 µM, respectively. In the assay filed under Rattus norvegicus, the Ratio IC50 is greater than 424.
Taken in the same sequence, the figures for `COc1ccccc1CN(C)CCCCCCOc1cccc(-c2cc(=O)c3c(O)c(OC)c(OC)cc3o2)c1` were 1.59 µM, 404 µM, 5.8 µM and 254.
Turning to `COc1ccccc1CN(C)CCCCCCOc1ccc(-c2cc(=O)c3c(OC)c(OC)c(OC)cc3o2)cc1`, the values for the IC50 (at Acetylcholinesterase [1]; in assay [2]; against Acetylcholinesterase [3]) were 0.45 µM, 96.1 µM and 2.23 µM, respectively. For the same compound, the Ratio IC50 in the assay listed under Rattus norvegicus is 214.
For `COc1cc2oc(-c3cccc(OCCCCN4CCN(Cc5ccccc5)CC4)c3)cc(=O)c2c(OC)c1OC`, the results for the IC50 (at Acetylcholinesterase [1]; in assay [2]; against Acetylcholinesterase [3]) were 4.03 µM, 109 µM and 25.3 µM, respectively. In the assay filed under Rattus norvegicus, the Ratio IC50 was found to be 27.
Taken in the same sequence, the figures for `COc1cc2oc(-c3ccc(OCCCN4CCN(C)CC4)cc3)cc(=O)c2c(OC)c1OC` were 8.3 µM, greater than 500 µM, 34.7 µM and greater than 60.2.

The record behind these values is ChEMBL document CHEMBL3576829, “Design, synthesis and evaluation of scutellarein-O-alkylamines as multifunctional agents for the treatment of Alzheimer's disease” (Eur J Med Chem, 2015).
